According to ChEMBL document CHEMBL3994578, “Optimization of benzoquinone and hydroquinone derivatives as potent inhibitors of human 5-lipoxygenase” (Eur J Med Chem, 2017):
Activity calls are given as the source filed them. No cut-off for these calls is given here.

Key:
[1] = molecular target: T1, Polyunsaturated fatty acid 5-lipoxygenase (Homo sapiens, UniProt P09917); assay: Inhibition of recombinant human 5-lipoxygenase expressed in Escherichia coli BL21 using arachidonic acid as substrate preincubated for 15 mins followed by substrate addition measured after 10 mins by RP-HPLC method
T1 sequence (P09917 whole entry): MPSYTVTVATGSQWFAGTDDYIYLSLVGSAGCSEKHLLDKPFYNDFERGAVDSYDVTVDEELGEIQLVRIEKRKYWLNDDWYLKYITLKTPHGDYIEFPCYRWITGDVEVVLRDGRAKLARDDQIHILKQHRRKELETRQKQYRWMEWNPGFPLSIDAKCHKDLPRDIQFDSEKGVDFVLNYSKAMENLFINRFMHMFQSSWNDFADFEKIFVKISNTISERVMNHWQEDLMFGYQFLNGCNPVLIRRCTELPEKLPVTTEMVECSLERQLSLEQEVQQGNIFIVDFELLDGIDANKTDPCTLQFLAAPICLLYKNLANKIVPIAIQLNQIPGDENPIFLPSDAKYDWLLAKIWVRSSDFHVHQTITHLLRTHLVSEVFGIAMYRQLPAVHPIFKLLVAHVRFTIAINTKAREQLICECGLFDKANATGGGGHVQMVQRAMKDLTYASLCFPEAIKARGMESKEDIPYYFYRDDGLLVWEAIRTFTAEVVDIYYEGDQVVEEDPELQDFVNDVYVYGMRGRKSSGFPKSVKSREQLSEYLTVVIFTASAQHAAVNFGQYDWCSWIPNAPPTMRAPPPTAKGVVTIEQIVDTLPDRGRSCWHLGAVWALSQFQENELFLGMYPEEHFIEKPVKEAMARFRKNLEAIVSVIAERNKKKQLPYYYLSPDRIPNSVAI
Outline: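 5-LO expressed in E. coli BL21 (pT3-5-LO) was semi-purified on ATP-agarose; 0.5 µg was used in 1 mL PBS with 1 mM EDTA and 1 mM ATP. Compound or 0.1% DMSO was preincubated 15 min at 4 °C, then samples were prewarmed 30 s at 37 °C. Reaction was started with 2 mM CaCl2 plus 20 μM AA and run 10 min at 37 °C. It was stopped with cold methanol, and products were measured by RP-HPLC. IC50 was read graphically from 4-5 concentrations; n = 3-4.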

[2] = molecular target: T1, Polyunsaturated fatty acid 5-lipoxygenase; assay: Inhibition of 5-lipoxygenase in human neutrophils assessed as inhibition of A23187-induced product formation using arachidonic acid as substrate preincubated for 15 mins followed by substrate and A23187 addition measured after 10 mins by RP-HPLC method
Outline: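 Freshly isolated human neutrophils (5×10^6, from leukocyte concentrates by dextran sedimentation and Nycoprep) were taken up in 1 mL PBS pH 7.4 with 1 mg/mL glucose and 1 mM CaCl2. Cells were preincubated 15 min at 37 °C with compound or 0.1% DMSO, then stimulated with 2.5 μM A23187 plus 20 μM arachidonic acid for 10 min at 37 °C. The reaction was stopped with methanol on ice, and LTB4 all-trans isomers and 5-H(P)ETE were measured by RP-HPLC. IC50 was read graphically from 4-5 concentrations; 3-4 independent experiments.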

Mus musculus [3] = assay: Anti-inflammatory activity in CD-1 mouse model of Zymosan-induced peritonitis assessed as inflammatory cells in peritoneal lavage at 10 mg/kg, ip pretreated for 30 mins followed by Zymosan injection measured after 4 hrs (reference value: 7 +/- 0.47 10^6No_unit); type: functional
Mus musculus [4] = assay: Anti-inflammatory activity in CD-1 mouse model of Zymosan-induced peritonitis assessed as LTC4 level in peritoneal lavage at 10 mg/kg, ip pretreated for 30 mins followed by Zymosan injection measured after 30 mins by EIA (reference value: 10.48 +/- 1.72 ng/ml); type: functional
Mus musculus [5] = assay: Anti-inflammatory activity in CD-1 mouse model of Zymosan-induced peritonitis assessed as LTC4 level in peritoneal lavage at 1 mg/kg, ip pretreated for 30 mins followed by Zymosan injection measured after 30 mins by EIA (reference value: 10.48 +/- 1.72 ng/ml); type: functional
Mus musculus [6] = assay: Anti-inflammatory activity in CD-1 mouse assessed as inhibition of carrageenan-induced paw edema at 1 mg/kg, ip pretreated for 30 mins followed by carrageenan injection measured after 4 hrs by hydroplethismometric method relative to control; type: functional; settings: CD-1, ip
Outline: (§1)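 Male CD-1 mice (35–40 g), n = 6 per group, given compound or vehicle (DMSO) i.p. 30 min before a subplantar injection of 50 μL 1% (w/v) carrageenan under light enflurane anaesthesia. Paw volume was read by hydroplethysmometer before injection (basal) and at 2, 4, 6, 24, 48 and 72 h. Data are mean ± SEM; two-way ANOVA with Bonferroni post test.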

[7] = molecular target: T2, Polyunsaturated fatty acid 5-lipoxygenase (Homo sapiens) (UniProt P09917); assay: Non-competitive inhibition of recombinant human 5-lipoxygenase expressed in Escherichia coli BL21 using varying levels of arachidonic acid as substrate preincubated for 15 mins followed by substrate addition measured after 10 mins by RP-HPLC method
T2 sequence (whole entry): T1 sequence (P09917 whole entry)
Outline: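 Semi-purified recombinant 5-LO (0.5 µg, E. coli BL21) in PBS with 1 mM EDTA and 1 mM ATP was preincubated 15 min at 4 °C with compound or 0.1% DMSO, then prewarmed 30 s at 37 °C. Reaction was started with 2 mM CaCl2 plus varying arachidonic acid concentrations and run 10 min at 37 °C. Products were measured by RP-HPLC as percent of control; n = 3.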

Mus musculus [8] = assay: Anti-inflammatory activity in CD-1 mouse assessed as inhibition of carrageenan-induced paw edema at 1 mg/kg, ip pretreated for 30 mins followed by carrageenan injection measured up to 48 hrs by hydroplethismometric method; type: functional, organism-based; outline: as §1
Mus musculus [9] = assay: Anti-inflammatory activity in CD-1 mouse model of Zymosan-induced peritonitis assessed as inflammatory cells in peritoneal lavage at 1 mg/kg, ip pretreated for 30 mins followed by Zymosan injection measured after 4 hrs (reference value: 7 +/- 0.47 10^6No_unit); type: functional
Mus musculus [10] = assay: Anti-inflammatory activity in CD-1 mouse assessed as inhibition of carrageenan-induced paw edema at 1 mg/kg, ip pretreated for 30 mins followed by carrageenan injection measured up to 72 hrs by hydroplethismometric method; type: functional, organism-based; outline: as §1

Structure (SMILES) | IC50 [1] [µM] | IC50 [2] [µM] | further results
COC1=CC(=O)C(=O)C(CCCCCCCCCCO)=C1OC | 1.08 | 0.36 | –
CCCCCCCCCCCCCc1c(O)c(O)cc(OC)c1O | 0.29 | 1.6 | –
COC1=CC(=O)C(=O)C(CCCCCCCCCCCO)=C1OC | 1.96 | 0.12 | –
COC1=CC(=O)C(OC)=C(C(O)CCCCCCCCCO)C1=O (stereo not drawn) | 1.46 | 0.66 | –
CC(c1cc2ccccc2s1)N(O)C(N)=O (stereo not drawn) [ZILEUTON] | – | – | Activity (Mus musculus [3]): 2.88 10^6 cells; Activity (Mus musculus [4]): 3.35 ng/mL
COC1=CC(=O)C(OC)=C(CCCCCCCCCCO)C1=O | 1.75 | 0.55 | –
COC1=CC(=O)C(OC)=C(CCCCCCCCO)C1=O | 1.84 | 0.33 | –
CCCCCCCCCCCCCC1=C(OC)C(OC)=CC(=O)C1=O | – | – | Activity (Mus musculus [5]): 0.14 ng/mL; inhibition in vivo at 1 mg/kg (Mus musculus [6]): 75%; inhibition [7]: Active; inhibition (Mus musculus [8]): Active; Activity (Mus musculus [9]): 3.78 10^6 cells
COC1=CC(=O)C(OC)=C(CCCCCCCCCCCO)C1=O | 1.51 | 0.2 | –

More lines, main results first:

IC50 [1] [µM] | IC50 [2] [µM] | Structure (SMILES) | further results
0.49 | 1.62 | COC1=CC(=O)C(OC)=C(C(CCCCCCCCCO)OC(C)=O)C1=O (stereo not drawn) | –
0.26 | 0.31 | CCCCCCCCCCCCCc1c(O)c(OC)cc(O)c1OC | –
0.22 | 0.15 | COC1=CC(=O)C(=O)C(CCCCCCCCO)=C1OC | –
0.24 | 0.09 | CCCCCCCCCCCCc1c(O)c(O)cc(OC)c1OC | –
0.06 | 0.028 | CCCCCCCCCCCCCc1c(O)c(O)cc(OC)c1OC | Activity (Mus musculus [5]): 1.58 ng/mL; inhibition in vivo at 1 mg/kg (Mus musculus [6]): 77.4%; inhibition (Mus musculus [10]): Active; inhibition [7]: Active; Activity (Mus musculus [9]): 3.08 10^6 cells
0.1 | 0.03 | CCCCCCCCCCCc1c(O)c(O)cc(OC)c1OC | –
